Consider 17 compounds from PubChem BioAssay.

The nature of assay [1]: RPL19A-GFP modulators, yeast TOR pathway, confirmation, cell-based, S. cerevisiae, flow cytometry, cherry picks, mother/daughter gates (AID 2270;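 active = GFP response below 50% of the DMSO control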). The conditions noted are these: S. cerevisiae RPL19A-GFP strain, 3 h, at 10 µM, stronger effect = lower value, 100 = same GFP as DMSO wells. For orientation: In flow cytometry, cells or beads pass a laser one at a time.
Assay [2] is described as follows: LAP4-GFP expression modulators in yeast, confirmation, cell-based, cherry picks, flow cytometry, mother/daughter gates (AID 2271;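 active = GFP response above 150% of the DMSO control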;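 also: ratio of sample to DMSO plate mean so 100% equals DMSO level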). Particulars: S. cerevisiae LAP4-GFP strain, 3 h, at 10 µM, stronger effect = higher value, 100 means same as DMSO control. Put shortly:
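Material – Alexa Fluor 633-labelled Saccharomyces cerevisiae GFP-fusion strain, single-plex · Incubation – compound exposure 3 h at 30 °C, end-over-end rotation · Measured by – GFP by flow cytometry · Measure – median GFP fluorescence as percent of plate-mean DMSO wells · Control set – positive rapamycin (400 ng/mL), negative DMSO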

The nature of assay [3]: modulators of MEP2-GFP levels in yeast, confirmation, S. cerevisiae, flow cytometry GFP, cherry picks (AID 2272;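 active = GFP response above 150% of the DMSO control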;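 also: ratio of well signal to plate DMSO mean so 100% equals DMSO level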). Particulars: S. cerevisiae MEP2-GFP strain, 3 h, at 10 µM, stronger effect = higher value.
Assay [4] in a line: AGP1-GFP expression modulators, hit retest, confirmation, cell-based, flow cytometry, S. cerevisiae, cherry picks (AID 2273).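 Also: median GFP channel fluorescence over the whole cell population gate.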 Particulars: S. cerevisiae AGP1-GFP strain, 3 h, at 10 µM.
Assay [5] can be described thus: modulators of CIT2-GFP expression in yeast, confirmation, S. cerevisiae, GFP fusion, cherry picks, mother/daughter gates (AID 2274). The conditions noted are these: S. cerevisiae CIT2-GFP strain, flow cytometry, 3 h, at 10 µM, stronger effect = higher value.
[6] abbreviates: measured here: daughter cell gate.
[7] abbreviates: measured here: mother cell gate.
Setting [8] is: measured here: daughter cell gate response.
[9] abbreviates: measured here: mother cell gate response.

Structures are written as SMILES. The source made the active and inactive calls.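 The calls were made as follows, unless noted: active = GFP response above 150% of the DMSO level; inconclusive = fewer than 70 events counted for a yeast strain; inactive = the rest.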

Consider `O=C(CC1SC(=Nc2ccccc2F)N(CCN2CCOCC2)C1=O)Nc1ccc(F)cc1F` (configuration not stated), for which the GFP response vs DMSO in assay [1] is 96.8% (inactive); in assay [1] (setting [6]), 97.4%; in assay [1] (setting [7]) it was 96.6%; in assay [3], 102% (inactive). In addition, the figures for the GFP response relative to DMSO in assay [2], in assay [2] (setting [8]) and in assay [2] (setting [9]) were 95.4% (inactive), 96% and 94%, respectively. Moreover, the GFP response, % of DMSO in assay [4] was 97.8% (inactive); in assay [5], 98.3% (inactive); in assay [5] (setting [6]), 99.1%; in assay [5] (setting [7]), 98.5%.

For the compound `COc1cccc2c1Oc1ncccc1N(C(=O)CCC(=O)NCc1ccc(F)cc1)C2`, the GFP response vs DMSO in assay [1] is 98% (inactive); in assay [1] (setting [6]), 98.1%; in assay [1] (setting [7]), 98.2%; in assay [3], 102% (inactive). Also, the GFP response relative to DMSO was 101% (inactive) in assay [2], 101% in assay [2] (setting [8]) and 99.3% in assay [2] (setting [9]). In addition, the GFP response, % of DMSO is 96.6% (inactive) in assay [4], 105% (inactive) in assay [5], 105% in assay [5] (setting [6]) and 104% in assay [5] (setting [7]).

In the case of `COc1ccccc1-c1noc(-c2cc(OC)c(OC)c(OC)c2)n1`, the GFP response vs DMSO in assay [1] was 97.2% (inactive); in assay [1] (setting [6]) it was 96.4%; in assay [1] (setting [7]) it was 96.3%; in assay [3], 104% (inactive). Besides, the GFP response relative to DMSO was 103% (inactive) in assay [2], 105% in assay [2] (setting [8]) and 105% in assay [2] (setting [9]). The GFP response, % of DMSO in assay [4] is 99.2% (inactive); in assay [5] it was 99.1% (inactive); in assay [5] (setting [6]), 96.5%; in assay [5] (setting [7]), 98.7%.

As for `O=C(Nc1c(-c2ccccc2)nc2ccccn12)c1ccco1`, the GFP response vs DMSO was 100% (inactive) in assay [1], 102% in assay [1] (setting [6]), 99.8% in assay [1] (setting [7]) and 98.3% (inactive) in assay [3]. Also, the GFP response relative to DMSO in assay [2] was 99.2% (inactive); in assay [2] (setting [8]), 94.4%; in assay [2] (setting [9]) it was 96.1%. Further, the GFP response, % of DMSO is 98.9% (inactive) in assay [4], 103% (inactive) in assay [5] and 106% in assay [5] (setting [7]).

With `CCCn1c(=N)c(C(=O)NC2CCCC2)cc2c(=O)n3cccc(C)c3nc21`, the GFP response vs DMSO was 100% (inactive) in assay [1], 85.2% in assay [1] (setting [6]), 78% in assay [1] (setting [7]) and 104% (inactive) in assay [3]. The values for the GFP response relative to DMSO in assay [2], in assay [2] (setting [8]) and in assay [2] (setting [9]) were 96.2% (inactive), 100% and 99.3%, respectively. Further, the GFP response, % of DMSO in assay [4] and in assay [5] was 104% (inactive) in each case.

For the compound `CC(=O)Oc1oc(-c2ccccc2)nc1C=Nc1ccc(N(C)C)cc1`, the GFP response vs DMSO in assay [1] was 100% (inactive); in assay [1] (setting [6]) it was 100%; in assay [1] (setting [7]), 99.2%; in assay [3], 95.7% (inactive). For the same compound, the GFP response relative to DMSO in assay [2] is 95% (inactive); in assay [2] (setting [8]), 91%; in assay [2] (setting [9]) it was 98.3%. Besides, the GFP response, % of DMSO in assay [4] was 97% (inactive); in assay [5], 92.6% (inactive); in assay [5] (setting [6]), 91.5%; in assay [5] (setting [7]) it was 92.3%.

Consider `CCc1ccc(C(=O)COC(=O)c2n[nH]c3ccccc23)cc1`, for which the GFP response vs DMSO in assay [1] was 95.8% (inactive); in assay [1] (setting [6]), 97.3%; in assay [1] (setting [7]), 94%; in assay [3] it was 101% (inactive). For the same compound, the GFP response relative to DMSO in assay [2] is 102% (inactive); in assay [2] (setting [8]), 101%; in assay [2] (setting [9]) it was 104%. The GFP response, % of DMSO was 101% (inactive) in assay [4], 101% (inactive) in assay [5], 97.6% in assay [5] (setting [6]) and 102% in assay [5] (setting [7]).

Regarding `Cc1cccc(CS(=O)(=O)c2ncc(Cl)c(C(=O)NCc3ccc4c(c3)OCO4)n2)c1`, the GFP response vs DMSO was 99.7% (inactive) in assay [1], 99% in assay [1] (setting [6]), 102% in assay [1] (setting [7]) and 102% (inactive) in assay [3]. Also, the GFP response relative to DMSO was 90.2% (inactive) in assay [2], 91% in assay [2] (setting [8]) and 91.1% in assay [2] (setting [9]). Further, the GFP response, % of DMSO in assay [4] was 98.7% (inactive); in assay [5] it was 107% (inactive); in assay [5] (setting [6]), 105%; in assay [5] (setting [7]), 108%.

For the compound `CCOc1ccccc1N1C(=O)CC(Sc2ncccc2C(=O)O)C1=O` (configuration not stated), the GFP response vs DMSO in assay [1] was 101% (inactive); in assay [1] (setting [6]), 99%; in assay [1] (setting [7]), 102%; in assay [3], 120% (inactive). For the same compound, the GFP response relative to DMSO in assay [2] was 106% (inactive); in assay [2] (setting [8]), 106%; in assay [2] (setting [9]), 107%. Further, the GFP response, % of DMSO in assay [4] is 98.5% (inactive); in assay [5], 103% (inactive); in assay [5] (setting [6]), 105%; in assay [5] (setting [7]), 102%.

Consider `CCN(CC(=O)NC(C)(C)C)C(=O)COc1c(Cl)cc(Cl)c2ccc(C)nc12`, for which the GFP response vs DMSO in assay [1] was 100% (inactive); in assay [1] (setting [6]) it was 101%; in assay [1] (setting [7]), 99.7%; in assay [3], 126% (inactive). Moreover, the GFP response relative to DMSO in assay [2] was 127% (inactive); in assay [2] (setting [8]) it was 121%; in assay [2] (setting [9]), 125%. Further, the GFP response, % of DMSO was 102% (inactive) in assay [4], 108% (inactive) in assay [5], 111% in assay [5] (setting [6]) and 100% in assay [5] (setting [7]).

In the case of `Cc1nc2c(-c3ccc(F)cc3)c(C)nn2c(N2CCOCC2)c1C`, the GFP response vs DMSO was 100% (inactive) in assay [1], 101% in assay [1] (setting [6]), 100% in assay [1] (setting [7]) and 104% (inactive) in assay [3]. Besides, the GFP response relative to DMSO in assay [2] was 96.5% (inactive); in assay [2] (setting [8]), 96.5%; in assay [2] (setting [9]), 97.5%. The GFP response, % of DMSO in assay [4] was 98.7% (inactive); in assay [5] it was 104% (inactive); in assay [5] (setting [6]), 104%; in assay [5] (setting [7]) it was 101%.

Consider `CCOC(=O)C1=C(c2ccccc2)NC(=S)NC1c1cc([N+](=O)[O-])ccc1OC` (configuration not stated), for which the GFP response vs DMSO in assay [1] was 94% (inactive); in assay [1] (setting [6]) it was 92.6%; in assay [1] (setting [7]), 96.4%; in assay [3], 96.2% (inactive). Besides, the values for the GFP response relative to DMSO in assay [2], in assay [2] (setting [8]) and in assay [2] (setting [9]) were 97.9% (inactive), 97.6% and 97.2%, respectively. The GFP response, % of DMSO in assay [4] was 95.2% (inactive); in assay [5], 99.7% (inactive); in assay [5] (setting [6]), 101%; in assay [5] (setting [7]), 99.7%.

As for `COc1cc(NC(=O)c2cccs2)ccc1NC(=O)c1cc2ccccc2o1`, the GFP response vs DMSO in assay [1] was 97% (inactive); in assay [1] (setting [6]) it was 96.9%; in assay [1] (setting [7]) it was 98.7%; in assay [3], 100% (inactive). The GFP response relative to DMSO in assay [2] was 96.7% (inactive); in assay [2] (setting [8]), 99.2%; in assay [2] (setting [9]) it was 95.1%. The GFP response, % of DMSO in assay [4] is 99.9% (inactive); in assay [5] it was 101% (inactive); in assay [5] (setting [6]) it was 101%; in assay [5] (setting [7]), 101%.

In the case of `O=[N+]([O-])c1cc(/C=N/O)ccc1Oc1ccccc1Cl`, the GFP response vs DMSO was 76.7% (inactive) in assay [1], 75.3% in assay [1] (setting [6]), 70.2% in assay [1] (setting [7]) and 146% (inactive) in assay [3]. The GFP response relative to DMSO in assay [2] is 146% (inactive); in assay [2] (setting [8]) it was 106%; in assay [2] (setting [9]), 134%. Moreover, the GFP response, % of DMSO in assay [4] is 135% (inactive); in assay [5], 155% (active).

Take `COc1cc(C2CC(c3cccnc3)=NN2c2ccc(F)cc2)cc(OC)c1OC` (configuration not stated): the GFP response vs DMSO in assay [1] was 98.2% (inactive); in assay [1] (setting [6]), 98.4%; in assay [1] (setting [7]) it was 95.2%; in assay [3], 101% (inactive). Besides, the GFP response relative to DMSO in assay [2] was 95.3% (inactive); in assay [2] (setting [8]), 94.4%; in assay [2] (setting [9]), 95.4%. In addition, the GFP response, % of DMSO is 102% (inactive) in assay [4], 98.6% (inactive) in assay [5], 97.6% in assay [5] (setting [6]) and 96% in assay [5] (setting [7]).

For the compound `CN1CCSc2ccc(C(=O)Nc3cccc(F)c3)cc21`, the GFP response vs DMSO in assay [1] was 95.2% (inactive); in assay [1] (setting [6]), 91.8%; in assay [1] (setting [7]), 96.7%; in assay [3] it was 99.5% (inactive). Also, the figures for the GFP response relative to DMSO in assay [2], in assay [2] (setting [8]) and in assay [2] (setting [9]) were 120% (inactive), 115% and 121%, respectively. The GFP response, % of DMSO in assay [4] is 97.8% (inactive); in assay [5], 92.1% (inactive); in assay [5] (setting [6]), 89%; in assay [5] (setting [7]) it was 91%.

Take `CC(=O)Oc1ccc(N2C(=O)C3C4C=CC(O4)C3C2=O)cc1` (configuration not stated): the GFP response vs DMSO is 98.2% (inactive) in assay [1], 99.1% in assay [1] (setting [6]), 98.9% in assay [1] (setting [7]) and 107% (inactive) in assay [3]. Besides, the GFP response relative to DMSO in assay [2] was 102% (inactive); in assay [2] (setting [8]) it was 101%; in assay [2] (setting [9]) it was 101%. The GFP response, % of DMSO in assay [4] was 96.8% (inactive); in assay [5] it was 99.7% (inactive); in assay [5] (setting [6]), 99.1%; in assay [5] (setting [7]), 99.7%.
